In brackets after ≈: the same amount, converted by molar mass. Several values for one entry are separate records, joined by “and”; a condition that tells them apart may be missing. Equal values may be shown once. Entries after “also recorded” stand apart in the source; their conditions may differ.
Assays:
SERCA2a [1] = biological target: T1, SERCA2a (Sus scrofa, UniProt P11607); assay: NADH-coupled enzyme-linked Ca2+-ATPase activity assay in cardiac SR vesicles; format: biochemical, porcine; conditions: for EC50 / Ca2+-ATPase [Ca2+]MAX % effect / Ca2+-ATPase [Ca2+]MID % effect: cardiac SR; for Max increase (%): vs no compound
T1 sequence (P11607 1-997 isoform P11607-2): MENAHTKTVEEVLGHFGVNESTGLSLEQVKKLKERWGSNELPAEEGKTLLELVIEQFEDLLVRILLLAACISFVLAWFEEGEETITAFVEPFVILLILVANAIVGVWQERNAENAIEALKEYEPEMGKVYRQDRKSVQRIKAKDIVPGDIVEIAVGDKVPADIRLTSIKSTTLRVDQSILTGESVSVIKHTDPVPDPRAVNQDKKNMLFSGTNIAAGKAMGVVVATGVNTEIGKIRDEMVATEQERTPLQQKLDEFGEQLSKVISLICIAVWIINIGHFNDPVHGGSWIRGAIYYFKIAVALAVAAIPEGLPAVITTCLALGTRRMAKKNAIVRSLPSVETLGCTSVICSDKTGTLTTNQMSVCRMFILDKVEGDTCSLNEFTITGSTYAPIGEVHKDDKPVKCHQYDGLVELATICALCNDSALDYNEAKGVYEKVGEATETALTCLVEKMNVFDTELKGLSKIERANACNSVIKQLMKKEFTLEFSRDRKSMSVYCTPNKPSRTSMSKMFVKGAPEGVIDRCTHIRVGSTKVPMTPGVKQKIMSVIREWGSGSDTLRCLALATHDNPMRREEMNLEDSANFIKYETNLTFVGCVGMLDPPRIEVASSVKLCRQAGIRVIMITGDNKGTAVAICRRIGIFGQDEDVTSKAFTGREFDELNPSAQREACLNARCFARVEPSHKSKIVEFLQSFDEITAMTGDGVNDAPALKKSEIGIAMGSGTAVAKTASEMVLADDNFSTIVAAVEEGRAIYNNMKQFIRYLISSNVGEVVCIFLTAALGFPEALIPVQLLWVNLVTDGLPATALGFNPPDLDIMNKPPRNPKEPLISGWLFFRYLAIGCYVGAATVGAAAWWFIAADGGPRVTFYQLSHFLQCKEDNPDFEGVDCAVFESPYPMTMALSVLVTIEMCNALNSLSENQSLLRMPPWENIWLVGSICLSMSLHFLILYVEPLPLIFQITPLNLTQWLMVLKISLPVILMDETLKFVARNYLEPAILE

SERCA2a [2] = biological target: T1, SERCA2a; assay: oxalate-based Ca2+-uptake; format: biochemical, porcine; conditions: cardiac SR
Outline: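 Porcine left-ventricular SR vesicles (30 μg/mL) were prepared by differential centrifugation. Buffer: 50 mM MOPS, 100 mM KCl, 30 mg/mL sucrose, 10 mM potassium oxalate, 2 μM Fluo-4, free Ca2+ at pCa 8.0, 6.2 or 5.4, test compound 0.048–50 μM (two-fold series). Incubation 20 min at 22 °C, dark; 5 mM MgATP start; Fluo-4 decrease (ex 485/em 520 nm) tracked 15 min. Basal pCa 8.0 rate subtracted; Hill fit gives EC50 and % effect.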

Intrinsic clearance = format: in vitro ADME, human; conditions: for Thalf: human liver S9 0.5 mg/mL, 1 μM compound, NADPH, 37 °C; for microsomal CLint at 1 μM: human, liver S9 fraction, pH 7.4
[3] = Solubility assay in phosphate buffer, LC-MS/MS; format: physicochemical; conditions: 50 mM phosphate buffer pH 7.4, 37 °C, 12 h
HEK-293 cells = assay: Cell viability; format: cell-based; conditions: read-out: Cell viability IC50, 72 h exposure, MTT
Outline: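 HEK-293.2sus cells were seeded at 9.6 × 10^3 cells/well and given a concentration gradient of test compound for 72 h at 37 °C, 5% CO2. MTT (0.5 mg/mL) was added for 3–4 h, medium removed, formazan dissolved in DMSO (15 min shaking, 21 °C), and A595 read. Cell-free background was subtracted, values taken relative to DMSO controls, and IC50 fitted by nonlinear least squares. n = 3–6.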

SERCA1a = assay: NADH-coupled Ca2+-ATPase activity assay in skeletal SR vesicles; format: biochemical, rabbit; conditions: Table 5 vs Table S2
Outline: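 Light SR came from rabbit skeletal white muscle by differential centrifugation and sucrose gradient. NADH-coupled assay: 4 μg/mL SR in 50 mM MOPS pH 7.0, 100 mM KCl, 1 mM EGTA, 0.2 mM NADH, 1 mM PEP, 10 IU/mL PK and LDH, 7 μM A23187, pCa 5.4/6.2/8.0. Test compound (0.048–50 μM) 20 min; 5 mM MgATP start; A340. pCa 8.0 rate subtracted; Hill fit gives EC50 and maximal % effect.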

SERCA2a [4] = biological target: T1, SERCA2a; conditions: earlier HTS study; cited from earlier work
cardiomyocytes = conditions: cited from earlier work
SERCA2a [5] = biological target: T1, SERCA2a; conditions: earlier HTS study; cited from earlier work; remark: listed apart in the source
[6] = Ca2+-ATPase [Ca2+]MAX EC50 (μM), [Ca2+]MAX (pCa 5.4)
[7] = Ca2+-ATPase [Ca2+]MID EC50 (μM), [Ca2+]MID (pCa 6.2)
[8] = Ca2+-ATPase activity, [Ca2+]MAX (pCa 5.4), mean±SD, n=4-6
[9] = Ca2+-Uptake [Ca2+]MAX EC50 (μM), [Ca2+]MAX (pCa 5.4)
[10] = Ca2+-Uptake [Ca2+]MID EC50 (μM), [Ca2+]MID (pCa 6.2)

Structure (SMILES)	EC50 (SERCA2a [1]; [6])	EC50 (SERCA2a [1]; [7])	Max increase (%) (SERCA2a [1]; [8])	EC50 (SERCA2a [2]; [9])	EC50 (SERCA2a [2]; [10])	Ca2+-Uptake [Ca2+]MAX EC50 (μM) (SERCA2a [2]; [Ca2+]MAX (pCa 5.4))	Thalf (Intrinsic clearance)	microsomal CLint at 1 μM (Intrinsic clearance)	Solubility [3]	Ca2+-Uptake [Ca2+]MAX % effect (SERCA2a [2]; [Ca2+]MAX (pCa 5.4))	IC50 (HEK-293 cells)	Ca2+-ATPase [Ca2+]MAX % effect (SERCA2a [1]; [Ca2+]MAX (pCa 5.4))	Ca2+-ATPase [Ca2+]MID % effect (SERCA2a [1]; [Ca2+]MID (pCa 6.2))	Ca2+-Uptake [Ca2+]MID % effect (SERCA2a [2]; [Ca2+]MID (pCa 6.2))	selectivity for SERCA1a (vs SERCA2a), ATPase activity (SERCA1a; [Ca2+]MID)	activation of SERCA2a Ca2+-uptake (SERCA2a [4])	SR Ca2+ load / Ca2+ dynamics (cardiomyocytes)	activation of SERCA2a ATPase activity (SERCA2a [5])	selectivity for SERCA2a relative to SERCA1a, higher efficacy, ATPase activity (SERCA1a; [Ca2+]MAX)	Max decrease (%) (SERCA2a [1]; [8])
CCCN(Cc1ccccc1OC)C(=O)c1ccc(F)c(Br)c1 [Compound 25, 3-Bromo-4-fluoro-N-(2-methoxybenzyl)-N-propylbenzamide]	4 ± 2.1 µM	3.7 ± 0.73 µM	53% and 53±7.7%	0.8 ± 0.57 µM	0.89 ± 0.4 µM	decreased	74.5 min	15 ± 7.2 µL/min/mg	507 ± 7 µg/mL (≈ 1330 µM)											
CCCN(Cc1ccccc1OC)C(=O)c1cc2c(s1)CCCC2 [Compound 8, N-(2-Methoxybenzyl)-N-propyl-4,5,6,7-tetrahydrobenzo[b]thiophene-2-carboxamide]	3.3 ± 0.5 µM	3.6 ± 2.8 µM	45% and 45±10%	1.1 ± 0.45 µM	> 50 µM	unchanged	20.1 min	73 ± 9.3 µL/min/mg		8.8±2.3%	29 ± 18 µM									
CCCN(Cc1ccccc1OC)C(=O)c1cccc(C(F)(F)F)c1 [Compound 21, N-(2-Methoxybenzyl)-N-propyl-3-(trifluoromethyl)benzamide]	5.1 ± 2.1 µM	5.3 ± 1.3 µM	40±14%	1.5 ± 0.33 µM	1 ± 0.86 µM	increased	10.3 min	133 ± 11 µL/min/mg		15±5.9%	31 ± 16 µM	40±14%	25±7.4%	7.0±3.7%	at least 8 fold					
Cc1ccc2cccc(NC(=O)c3ccc(OC(C)C)cc3)c2n1 [CDN1163, reference compound]											63 µM									
CCCN(Cc1ccccc1OC)C(=O)c1cc(C)c(C)s1 [Compound 1, N-(2-Methoxybenzyl)-4,5-dimethyl-N-propylthiophene-2-carboxamide]	5.3 ± 1.8 µM	6 ± 1.2 µM	57% and 57±13%	1.1 ± 0.73 µM	0.46 ± 0.35 µM		97.6 min	14 ± 1.1 µL/min/mg								24%	increase SR Ca^2+ load; also recorded: increased Ca^2+ dynamics and Ca^2+ load	58%		
CCCN(Cc1ccccc1OC)C(=O)c1cc(F)cc(Br)c1 [Compound 26, 3-Bromo-5-fluoro-N-(2-methoxybenzyl)-N-propylbenzamide]	2.2 ± 0.27 µM	2.1 ± 0.88 µM	33±6.5%	0.54 ± 0.3 µM	> 50 µM	decreased	62.4 min	22 ± 1.1 µL/min/mg												
CCCCN(Cc1ccccc1OC)C(=O)c1cc(C)c(C)s1 [Compound 33, N-Butyl-N-(2-methoxybenzyl)-4,5-dimethylthiophene-2-carboxamide]	4 ± 0.8 µM	3 ± 1 µM	72% and 72±8.5%	1.1 ± 0.35 µM	0.63 ± 0.21 µM	unchanged	16.6 min	83 ± 4.2 µL/min/mg		22±5.6%		72±8.5%	23±6.0%	15±7.0%						
CCN(Cc1ccccc1OC)C(=O)c1cc(C)c(C)s1 [Compound 32, N-Ethyl-N-(2-methoxybenzyl)-4,5-dimethylthiophene-2-carboxamide]	6.3 ± 1.8 µM	4.6 ± 2 µM	43±6.7%	0.77 ± 0.57 µM	0.91 ± 0.85 µM	decreased	34.7 min	37 ± 6.2 µL/min/mg		13±5.7%		43±6.7%	24±6.0%	6.0±1.6%					at least 8 fold	
CCCN(Cc1ccccc1OC)C(=O)c1ccc(Br)c(Br)c1 [Compound 23, 3,4-Dibromo-N-(2-methoxybenzyl)-N-propylbenzamide]	0.9 ± 0.38 µM	15.3 ± 4.1 µM	28±8.1%	> 50 µM	9.2 ± 1.5 µM		15.3 min	79 ± 19 µL/min/mg				28±8.1%								28±9.0%

— article PMC12900291 (European journal of medicinal chemistry, 2025)
